High-throughput results: PubChem BioAssay, Broad Institute
Shown are actives, neighbours in structure and some others; about 0.7% of the full set was active somewhere.
RAD52 inh – RAD52 (human) annealing inhibition. inhibition, % at 18.7 µM. recombinant RAD52 DNA annealing, FRET fluorescence. P43351. AID 651710. 360,000 tested, 0.46% active;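 active = every replicate showing at least 50% inhibition; inconclusive = mean inhibition at least 50% but not in every replicate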
Target sequence (P43351 whole entry, looked up): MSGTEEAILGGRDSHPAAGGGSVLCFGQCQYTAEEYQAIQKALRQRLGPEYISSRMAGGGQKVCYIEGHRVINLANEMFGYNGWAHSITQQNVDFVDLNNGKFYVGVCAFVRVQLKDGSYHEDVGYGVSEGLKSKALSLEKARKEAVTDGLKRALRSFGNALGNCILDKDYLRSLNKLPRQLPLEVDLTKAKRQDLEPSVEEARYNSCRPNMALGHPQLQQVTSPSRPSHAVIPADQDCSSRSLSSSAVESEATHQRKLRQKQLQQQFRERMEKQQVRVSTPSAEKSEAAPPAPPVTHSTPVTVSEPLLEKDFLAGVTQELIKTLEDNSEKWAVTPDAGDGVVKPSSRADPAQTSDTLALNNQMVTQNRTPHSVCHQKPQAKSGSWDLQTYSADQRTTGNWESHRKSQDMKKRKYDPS
RAD54 branch – RAD54 (human) branch migration inhibition. Q92698. RAD54 Holliday junction branch migration, FAM/BHQ fluorescence. inhibition, % at 10.4 µM. 360,000 tested, 0.14% active;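 active = mean normalized replicate activity at least 40 and at least half of replicates scoring 40 or more; inconclusive = only one of the two criteria met; inactive = mean below 40 and under half of replicates reaching 40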;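 note: 0% = median of neutral control wells and 100% = median of positive control wells; inhibitors cause a drop in the FAM fluorescence signal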
FN deposition inh – fibronectin deposition inhibition. AH1F fibroblasts, Alexa488-fibronectin deposition fluorescence, overnight. inhibition, % at 12.6 µM. 350,000 tested, 0.086% active. AID 743247;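 active = mean inhibition across replicates of 30% or more, regardless of how many single replicates reach that level; inconclusive = mean under 30% yet at least half of replicates reach 30%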;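 note: positive control wells lacked labelled fibronectin entirely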
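Assay system: AH1F fibroblasts / Quantity: 10000 cells per well / Medium: DMEM plus 2% serum, read in PBS / Reagent: labelled fibronectin 24 nM / Dosing: single dose, pinned / Times: 1 h cell attachment, overnight exposure to compound and label / Signal: fluorescence, ex 485 nm, em 525 nm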
CaV13 ICDI inh – Primary screen for inhibitors of IQ motif and Ca2+-dependent inactivation inhibitor domain binding in CACNA1D, Förster resonance energy transfer in living cells, …; HEK cells, CFP/YFP FRET ICDI-IQ, plate reader, 10 min; percent FRET-ratio fall versus neutral wells; AID 743397; 340,000 tested, 0.098% active; inhibition, % at 12.3 µM;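 active = mean replicate inhibition of at least 30% and at least 1% of replicates passing that level; inconclusive = only one of the two criteria is met; inactive = neither criterion is met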;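 note: 0% = median of the neutral control wells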
Glyco luc inh – N-linked glycosylation inhibition | D54 ERlucT glycosylation luciferase reporter, 24 h; percent of 100 nM tunicamycin response | reporter increase, % at 12.5 µM | 360,000 tested, 0.23% active;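 active = mean luciferase reporter signal, scaled so untreated is 0 and the glycosylation-blocking control 100, at or above a set limit in every replicate; inconclusive = mean reaches the limit but not every replicate does; inactive = mean below the limit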;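 note: luciferase carries N-glycosylation sites so blocking glycosylation raises the light; 0% = median of neutral control wells and 100% = median of 100 nM tunicamycin wells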
Rad54 DNA ctr – counter-screen for Rad54 inhibitors: DNA binding compounds | AC50, µM (highest dose often 35 µM), inactives show at the highest dose activity change, negative = DNA binding | Acridine orange-DNA displacement, fluorescence polarization, 20 min | AID 651673 | shares compounds with RAD54 branch | 460 tested, 8% active;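 active = signal drop giving an AC50 within twice the top valid tested concentration of each sample, actives reach about 35 µM in these data; inactive = activity opposite to expected, plus the rest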;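 note: polarization loss reports compound binding to salmon sperm DNA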
* marks the source's active call; other numbers are inactive results; i = inactive; ? = inconclusive; . = no result shown.

SMILES	RAD52 inh	RAD54 branch	FN deposition inh	CaV13 ICDI inh	Glyco luc inh	Rad54 DNA ctr
O=C(NCc1ccc2c(c1)OCO2)c1nc(S(=O)(=O)Cc2ccccc2F)ncc1Cl	-27	-3	33*	-3	-18	.
CO[C@@H]1CN(C)C(=O)c2ccc(NC(=O)c3cccc(F)c3)cc2OC[C@@H](C)N(CC2CC2)C[C@@H]1C	-5	-2	-1	.	.	.
CCCCN(CC)CCCNC(=O)c1cc2c(=O)n(C)c3ccccc3c2n1C	40	61*	-3	-2	22	-13%
COc1ccc(NC(=O)N(C)C[C@H]2Oc3ccc(NC(=O)Cn4cnnn4)cc3CC(=O)N([C@H](C)CO)C[C@@H]2C)cc1	-9	-2	.	.	.	.
Cn1c(C(=O)NCCCN2CCOCC2)cc2c(=O)n(C)c3ccccc3c21	15	?	6	-4	7	-20%
COc1ccccc1CNC(=O)c1cccs1	.	63*	.	-5	0	11%
COc1ccc(N2C(=O)CSC23CCCCC3)cc1	.	?	-7	-6	1	-9%
CN1CCCC1CCNc1ccc2c(=O)c3ccccc3oc2c1 (stereo not drawn)	44	92*	14	-6	9	-13%
CN(C)CC/C=C1/c2ccccc2Sc2ccc(Cl)cc21	41	9	-11	-5	-3	.
CN(C)CCCN(C(=O)c1ccc([N+](=O)[O-])s1)c1nc2cc3c(cc2s1)OCCO3	34	13	6	-6	-2	.
CNC[C@@H]1OCCCC[C@H](C)Oc2ccc(NC(=O)Cc3ccccc3)cc2C(=O)N([C@H](C)CO)C[C@@H]1C	-29	-15	.	.	.	.
COc1ccc(CN2CC3(CCN(C(=O)C4CC4)CC3)c3c(n(C)c4cc(OC)ccc34)[C@@H]2CO)cc1	-191	.	.	.	.	.
CC(=O)Nc1sc2c(c1-c1nc3ccccc3s1)CN(C(C)C)CC2	i	67*	2	-6	-15	17µM*
CN1/C(=C\C=C(/C#N)C(=O)Nc2ccccc2F)C(C)(C)c2ccccc21	.	.	-3	0	-2	.
Cc1cccc2cc3c(N)c(C#N)sc3nc12	.	71*	-18	.	11	2%
COCCNC(=O)C(=O)NCC1OCCN1S(=O)(=O)c1cccs1 (stereo not drawn)	-13	-10	-13	-5	3	.
O=c1c2ccccc2[nH]c2ccc(O)cc12	-19	4	8	4	2	.
CCN(CC)CCCNc1nc(-c2ccccc2)nc2ccccc12	.	85*	-6	-3	8	-8%
CCN(CC)CCCNc1nc2cc(OC)c(OC)cc2c2nc(-c3ccccc3)nn12	.	106*	-18	-5	41*	0%
CCN1CCCC1CNC(=O)c1cc2c(-c3cccc(OC)c3)nn(C)c2s1 (stereo not drawn)	.	50*	1	-4	1	-9%
CC1CCCCC1NC(=O)C1Cc2ccccc2CN1S(C)(=O)=O (stereo not drawn)	.	?	.	.	2	-10%
CN1CCN(CC(=O)n2c3c(c4ccccc42)CCCC3)CC1	.	.	.	.	-3	.
COc1cc2nc(NCCCN3CCN(C)CC3)n3nc(-c4ccccc4)nc3c2cc1OC	.	102*	-11	-5	5	4%
O=C(Nc1nnc(COc2ccc(F)cc2)s1)c1ccco1	-20	?	-3	-23	-1	-6%
COc1ccc(NC(=O)N2[C@@H]3CNC[C@H]2C3c2ccc(-c3ccc(C)cc3)cc2)cc1 (stereo partly drawn)	49	.	1	.	.	.
SMILES	RAD52 inh	RAD54 branch	FN deposition inh	CaV13 ICDI inh	Glyco luc inh	Rad54 DNA ctr
O=c1c2ccccc2oc2cc(NCCCN3CCOCC3)ccc12	29	66*	6	-5	-5	-16%
CCCN1[C@H](C(=O)NC2Cc3ccccc3C2)[C@@H](CO)[C@@H]2Cn3c(ccc(C4=CCCC4)c3=O)[C@@H]21	-58	-4	.	.	.	.
Cc1noc(C)c1NC(=O)N(C)C[C@@H]1Oc2ccc(NC(=O)CCCN(C)C)cc2C(=O)N([C@H](C)CO)C[C@H]1C	-12	.	3	.	.	.
O=c1c2ccccc2sn1-c1ccccc1	.	-3	.	-8	3	.
COc1ccc(-c2ccc3n(c2=O)C[C@H]2[C@H](CO)[C@@H](C(=O)N4CCOCC4)N[C@@H]32)cc1	-13	9	7	.	.	.
CCC(=O)N(C)C[C@H]1Oc2ncc(-c3ccc(C)cc3)cc2C(=O)N([C@@H](C)CO)C[C@H]1C	20	-7	-7	.	.	.
C[C@H]1CN([C@@H](C)CO)S(=O)(=O)c2ccc(-c3cncnc3)cc2O[C@@H]1CN(C)C	5	-2	.	.	.	.
CN(C)CCN(C(=O)c1ccc2c(c1)OCCO2)c1nc2c(Cl)cccc2s1	27	51*	-1	-7	3	-5%
O=C(NC(=S)Nc1cccc2ncccc12)c1ccco1	1	-17	-6	1	2	.
C[C@H]1CN([C@@H](C)CO)C(=O)Cc2cc(NS(C)(=O)=O)ccc2O[C@H]1CN(C)S(=O)(=O)c1ccc(F)cc1	0	9	.	.	.	.
COc1ccc(C[C@H]2CCc3cnnn3COCCNC2=O)cc1	.	.	-9	.	.	.
O=C(C[C@@H]1CC[C@H]2[C@@H](COC[C@@H](O)CN2S(=O)(=O)c2ccccc2)O1)NCc1ccc(-c2ccccc2)cc1	59*	-1	-2	.	.	.
CCOCCCNC(=O)c1cc2c(=O)n(CC)c3ccccc3c2s1	-15	3	6	-4	41*	.
COc1cc(OC)cc(C2=Cc3ccc(OC)cc3C(CC(C)=O)N2c2ccc(C#CC3(N)CCCCC3)cc2)c1 (stereo not drawn)	-11	.	-9	-5	.	.
CCOC(=O)c1c(C)n(C)c2ccc(OCC(O)CN3CCN(C)CC3)cc12 (stereo not drawn)	1	?	-2	?	2	-14%
c1ccc2c(c1)[nH]c1c(N3CCN(C4CCCCC4)CC3)ncnc12	.	?	11	-6	2	4%
CCN(CC)CCCNc1nc2cc(OC)c(OC)cc2c2nc(-c3cccnc3)nn12	.	115*	9	-3	11	-8%
CCOCCCNC(=S)Nc1ccc2nc(N3CCCC3)cc(C)c2c1	.	60*	.	-9	0	-8%
O=C(Cc1cccnc1)N1CC(=O)N2[C@H](CO)[C@H](c3ccc(C#CC4CCCC4)cc3)[C@H]2C1	-9	.	-3	.	.	.
Cc1ccc(C)c(NC(=S)NC(NC(=O)Cc2cccc3ccccc23)C(Cl)(Cl)Cl)c1 (stereo not drawn)	.	5	.	.	74*	.
COc1cccc(-c2nc(N3CCN(Cc4ccccc4)CC3)c3ccccc3n2)c1O	-13	64*	3	-1	-1	-1%
O=C(COc1ccc2c(c1)oc(=O)c1ccccc12)NCCCN1CCOCC1	18	?	0	-14	5	i
O=C(C[C@@H]1CC[C@H]2[C@@H](COC[C@@H](O)CN2Cc2ccncc2)O1)NCc1ccncc1	-7	0	6	.	.	.
COc1ccc(NC(=O)c2ccc(CNc3c(NC4CCCCC4)c(=O)c3=O)cc2)c(OC)c1	-11	14	4	-5	0	.
